SR-BI DiI inh = inhibitors of mouse SR-BI mediated HDL lipid uptake. Q61009. ldlA[mSR-BI] CHO cells, DiI-HDL uptake fluorescence, 3 h. inhibition, % at 12.5 µM. actives 0.96% (n = 320,000);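 active = mean replicate inhibition of at least 70% and a set share of replicates each scoring 70 or more; inconclusive = meets just one of the two criteria; inactive = fails both criteria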;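 also: 0% = median of neutral control wells and 100% = median of positive control wells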
Target sequence (Q61009 whole entry, looked up): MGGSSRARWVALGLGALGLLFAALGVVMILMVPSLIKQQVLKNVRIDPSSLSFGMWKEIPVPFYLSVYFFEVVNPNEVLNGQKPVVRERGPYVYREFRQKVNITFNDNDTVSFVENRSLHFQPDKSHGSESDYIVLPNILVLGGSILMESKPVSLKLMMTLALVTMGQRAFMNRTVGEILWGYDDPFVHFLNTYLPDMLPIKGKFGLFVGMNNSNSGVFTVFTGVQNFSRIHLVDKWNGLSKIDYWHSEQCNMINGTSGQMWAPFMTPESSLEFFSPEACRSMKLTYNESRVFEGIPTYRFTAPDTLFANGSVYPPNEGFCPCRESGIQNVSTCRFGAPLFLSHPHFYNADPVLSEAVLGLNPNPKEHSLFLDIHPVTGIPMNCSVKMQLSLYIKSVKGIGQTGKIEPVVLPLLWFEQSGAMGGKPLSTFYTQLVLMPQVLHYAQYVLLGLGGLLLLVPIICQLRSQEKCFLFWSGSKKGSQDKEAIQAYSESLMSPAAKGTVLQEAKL
dFosB act-1 = enhances mouse delta FosB homodimer DNA binding; P13346; purified delta FosB, TAMRA-CDK5 oligo fluorescence polarization; percent of positive-control signal above neutral wells; activation, % at 25 µM; actives 0.99% (n = 340,000); AID 493131;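 active = mean activation above about 17%, with every replicate also reaching it, limit read from the data, passing the limit was not always enough; inconclusive = only one of the two conditions met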
SR-BI uptake up = SR-BI HDL lipid transfer activation; CHO ldlA[mSR-BI] cells, DiI-HDL uptake fluorescence, 3 h; 100 = double the neutral-control signal; activation, % at 12.5 µM; actives 0.096% (n = 320,000); AID 504775;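 active = mean replicate activation of at least 60% and every replicate at or above 60%; inconclusive = mean or all-replicate condition met, but not both; inactive = mean below 60% and not all replicates reaching 60%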;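 also: 0% = median plate neutral-control signal and 100% = twice that signal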
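Assay system: LDL receptor-deficient CHO ldlA cells overexpressing murine SR-BI / Medium: BSA-supplemented, HEPES-buffered Ham's F12, pH 7.4 / Probe or stimulus: DiI-labelled HDL at 10 µg/mL final / Timing: compound with DiI-HDL co-incubation, 3 h at 37 °C / Technique: bottom-read cell fluorescence after medium removal, ex 550/em 595 nm / Measure: HDL uptake via cellular fluorescence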
CDK5 p35 inh = inhibitors of human CDK5/p35 kinase; actives 0.01% (n = 330,000); Recombinant CDK5/p35, ADP-Glo luminescence, 60 min; Q00535+Q15078; inhibition, % at 10 µM;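 active = highest replicate inhibition of at least 50% and at least 75% of replicates reaching 50%; inconclusive = only one of the two criteria met; inactive = both criteria failed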;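 also: plate controls were DMSO neutral control for no effect and GW8510 at 10 µM for full effect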
dFosB act-2 = enhances mouse delta FosB homodimer binding to DNA; activation, % at 24.9 µM; shares compounds with dFosB act-1; purified delta FosB, TAMRA-CDK5 oligo fluorescence polarization; normalised: neutral wells 0, positive control 100; 2,400 tested, under 10 active;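 active = highest replicate activation at or above 34% and every replicate reaching that threshold; inconclusive = meets only one of the two criteria; inactive = meets neither criterion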;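 also: higher polarization means more probe DNA bound by delta FosB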
* marks the source's active call; other numbers are inactive results; ? = inconclusive; / = no result given. The list is not random: actives were taken first. Their share in the collection is about 2%.

SMILES | SR-BI DiI inh | dFosB act-1 | SR-BI uptake up | CDK5 p35 inh | dFosB act-2
CCOC(=O)N1CCC(N2C(=O)c3ccc(C(=O)Nc4ccc(OC)cc4)cc3C2=O)CC1 | 16 | 30* | -16 | / | -3
CCOC(=O)c1c(CSC(=N)N)n(-c2ccccc2)c2cc(Br)c(OC(C)=O)cc12 | 44 | 30* | -44 | 2 | ?
CSc1ccccc1NC(=O)CN(C)CC(=O)c1c(C)[nH]c2ccccc12 | 12 | -7 | -12 | -1 | /
COc1ccc(-n2c(=S)[nH]c3cc(C(=O)NCc4ccco4)ccc3c2=O)cc1OC | -22 | -2 | 22 | 0 | /
CCOC(=O)c1ccc(NC(=O)CSc2nc(=O)n3cccc(C)c3n2)cc1 | 2 | 29* | -2 | -2 | 3
CCOc1ccc(Oc2ccc(NC(=O)[C@@H](NC(N)=O)[C@@H](C)CC)cc2)cc1 | -1 | 31* | 1 | 0 | 1
COc1ccc(NC(=O)Cn2nc(C(=O)O)c3ccccc3c2=O)cc1Cl | / | 93* | / | -3 | 4
COC(=O)c1cc(NC(=O)C2CC(=O)NC(=NCc3ccc(OC)cc3)S2)cc(C(=O)OC)c1 (stereo not drawn) | 36 | 37* | -36 | 0 | -5
CC(Oc1cc2oc(=O)c3c(c2cc1Cl)CCCC3)C(=O)NCc1cccnc1 (stereo not drawn) | 10 | -21 | -10 | 1 | /
O=C(C1CCC(CNc2nc(=S)[nH]c3ccccc23)CC1)N1CCN(c2ccc(F)cc2)CC1 (stereo not drawn) | 3 | 37* | -3 | 2 | 1
CC(=O)Nc1ccc(NC(=O)C2CCCN(S(=O)(=O)c3ccc(-n4cnnn4)cc3)C2)cc1 (stereo not drawn) | -16 | 23* | 16 | 1 | 0
COCCn1c(=NC(C)=O)sc2cc([N+](=O)[O-])ccc21 | 8 | 3 | -8 | 0 | /
O=C(COC(=O)/C=C/c1ccc(Cl)cc1)Nc1ccc2[nH]c(=O)[nH]c2c1 | 12 | 22* | -12 | 0 | 0
O=C(Nc1ccc(NC(=O)c2ccco2)c(Cl)c1)c1ccccc1 | 30 | 16 | -30 | -1 | /
Cc1ccc(C(=O)NCCc2nnc3ccc(NCc4ccc5c(c4)OCO5)nn23)cc1 | 7 | 51* | -7 | -1 | -2
CCC1CCCCN1C(=O)C1CC(c2cc(Cl)c(OC)cc2OC)=NO1 (stereo not drawn) | 60 | -9 | -60 | 0 | /
CSc1ccc(-c2sc(Nc3ccccc3)n[n+]2-c2ccc(F)cc2)cc1 | -7 | 23* | 7 | 2 | 6
O=C(CCCCn1c(=S)[nH]c2ccsc2c1=O)NCc1ccc2c(c1)OCO2 | 40 | 125* | -40 | -1 | 1
COC(=O)c1ccccc1S(=O)(=O)N1CCC(NC(=O)C(Cc2cccc(OC)c2OC)NC(C)=O)CC1 (stereo not drawn) | / | -4 | / | -1 | /
COc1cc2ccccc2cc1C(=O)N/N=C/c1cccnc1 | 9 | -24 | -9 | 2 | /
Cc1ccc(S(=O)(=O)N2C(=O)CCC2C(=O)N2CCCCC2)cc1 (stereo not drawn) | -21 | 5 | 21 | 0 | /
CC(=O)N[C@@H](C)c1nc2ccccc2n1CCCN1CCN(c2nc(-c3ccc(C)cc3)cs2)CC1 | 55 | -7 | -55 | 0 | /
C/C(=N\NC(=O)c1nnn(-c2nonc2N)c1C(C)C)c1ccc2ccccc2c1 | 5 | 41* | -5 | -1 | -1
O=C(Nn1c(COc2ccccc2)nc2ccccc2c1=O)C(Cl)(Cl)Cl | 13 | -3 | -13 | 1 | /
COc1cccc(C(=O)OCC(=O)N2CCc3ccccc3C2)c1 | -5 | -7 | 5 | -1 | /
SMILES | SR-BI DiI inh | dFosB act-1 | SR-BI uptake up | CDK5 p35 inh | dFosB act-2
O=C1[C@@H]2Cc3c([nH]c4ccccc34)C(c3ccccc3)N2C(=O)CN1CCO (stereo partly drawn) | 28 | -1 | -28 | -1 | /
NS(=O)(=O)c1ccc(CCNC(=O)COC(=O)/C=C/c2ccc(Cl)cc2)cc1 | 8 | 21* | -8 | -3 | -2
C/C(=N\NC(=O)c1c(Cl)c(C)nn1C)c1ccc(NC(=O)COc2ccc(Cl)cc2C)cc1 | 72* | 33* | -72 | -2 | 2
COc1cc(/C=N/NC(=S)NC(C)C)ccc1OCC(=O)Nc1c(C)cc(C)cc1C | 32 | 29* | -32 | -1 | 0
CCCc1cc(=O)n2nc(N3CCC(C(=O)Nc4cccc(C(C)=O)c4)CC3)sc2n1 | -1 | -10 | 1 | 0 | /
COc1ccccc1CNC(=O)CSc1nc(N)c(C#N)c(-c2cccs2)c1C#N | 33 | 75* | -33 | -2 | -4
O=C(Nc1nccs1)c1cc2c(s1)-c1ccccc1OC2 | 24 | 37* | -24 | -2 | 3
O=C(c1ccc(F)cc1)n1c(NCc2ccccc2)n[nH]c1=S | -2 | 35* | 2 | 1 | -2
COc1ccc(/C=C2\SC(=O)N(CC(=O)NC3C=CS(=O)(=O)C3)C2=O)cc1 (stereo not drawn) | -7 | 41* | 7 | / | 4
CC[n+]1ccccc1/C=C/c1ccc(N(C)C)cc1 | -5 | -3 | 5 | 1 | /
O=[N+]([O-])c1ccc(Nc2nc(NC3CCCCC3)nc(N3CCCC3)n2)cc1 | ? | 48* | -73 | 2 | 3
CN1/C(=C\C=N\O)C(C)(C)c2ccccc21 | -1 | 4 | 1 | -1 | /
Cc1ccc(-c2cc(C(=O)NCc3ccc4c(c3)OCO4)no2)cc1 | -14 | 4 | 14 | 0 | /
O=C(Cc1csc(Nc2nc(=S)[nH]c3ccccc23)n1)NCc1ccccc1Cl | 28 | 49* | -28 | 2 | 7
Cc1cccc(NC(=O)Cn2nnc(C(=O)Nc3ccc(F)c(Cl)c3)c2N)c1 | -1 | 90* | 1 | / | 1
CCn1cc(CN2CCC(n3nccc3NC(=O)c3ccccc3C)CC2)cn1 | -16 | -12 | 16 | 0 | /
CC1(C)CC[C@]2(C(=O)O[C@@H]3OC(CO)[C@@H](O)[C@H](O)[C@H]3O)CC[C@]3(C)C(=CCC4[C@@]5(C)CC[C@H](O[C@@H]6OC(C(=O)O)[C@@H](O)[C@H](O)[C@H]6O)C(C)(C)C5CC[C@]43C)[C@@H]2C1 (stereo partly drawn) | -15 | -4 | 15 | -2 | /
O=S(=O)(c1cc(Cl)ccc1Cl)N1CCN(c2ccccn2)CC1 | / | 1 | / | -2 | /
Cc1ccc(C)c(NC(=O)COC(=O)c2ccc3c(c2)OCCO3)c1 | -10 | 33* | 10 | -1 | -14
COc1ccc2cc(C#N)c(SCC(=O)NNC(=O)Cc3ccccc3)nc2c1 | 14 | 68* | -14 | -1 | 1
CC(=O)c1ccc(S(=O)(=O)N2CCN(C(=O)CSc3ccc(F)cc3)CC2)cc1 | / | -10 | / | -1 | /
CC1CC(C)CN(S(=O)(=O)c2ccc(C(=O)NNC(=O)c3ccccc3F)cc2)C1 (stereo not drawn) | -3 | 3 | 3 | 5 | /
O=S(=O)(Nc1ccc2c(c1)nc1n2CCN(Cc2ccccc2)C1)c1ccc(Cl)cc1 | -13 | 23* | 13 | 0 | -9
N#Cc1c(N)nc(SCC(=O)NCc2ccc3c(c2)OCO3)c(C#N)c1-c1cccs1 | 11 | 12 | -11 | 0 | /
Cc1occc1C(=O)N/N=C/c1ccc(OCc2ccccc2)cc1 | 10 | 30* | -10 | 1 | 3
O=C(CCc1nc2ccccc2s1)OCC(=O)c1ccc[nH]1 | -8 | -2 | 8 | 2 | /
CC1CCC2(CC1)NC(=O)N(CC(=O)c1ccc(Cl)s1)C2=O (stereo not drawn) | -5 | -11 | 5 | 0 | /
O=C(CCS(=O)(=O)Cc1ccccc1F)NCc1ccccc1Cl | 5 | 18* | -5 | -1 | -2
